{"data": "Measured values gathered from unrelated publications", "SMARCA2 bromodomain": "SWI/SNF-related matrix-associated actin-dependent regulator of chromatin subfamily A member 2, bromodomain (SMARCA2, Homo sapiens, UniProt P51531)", "HSP90B1": "Endoplasmin (HSP90B1, Canis lupus familiaris, UniProt P41148)", "LYZ": "Lysozyme C (LYZ, Gallus gallus, UniProt P00698)", "MTOR": "Serine/threonine-protein kinase mTOR (MTOR, Homo sapiens, UniProt P42345)", "note": "Compare with care: the assays were run in different laboratories."}
{"SMILES": "Cc1ncsc1-c1ccc(CNC(=O)[C@@H]2C[C@@H](O)CN2C(=O)[C@@H](NC(=O)C2(F)CC2)C(C)(C)C)c(OCCOc2ccc(CN3CCN(c4cc(-c5ccccc5O)nnc4N)CC3)cc2)c1", "target": "SMARCA2 bromodomain", "assay": "binding, SPR", "Kd": "1.8 µM"}
{"SMILES": "c1cncc(-c2cccc(Nc3nccc(NC4CCCCC4)n3)c2)c1", "target": "Non-receptor tyrosine-protein kinase TYK2, JH2 (TYK2, Homo sapiens, UniProt P29597)", "assay": "binding, competition with immobilised ligand", "Kd": "0.74 µM"}
{"SMILES": "COC(=O)c1c(O)cc(O)c(Cl)c1CCC(=O)Nc1nncs1", "target": "HSP90B1", "assay": "ligand displacement, FP", "Kd": "1.54 µM"}
{"SMILES": "NC(=O)c1ccc(-c2nc(-c3ccc4c(c3)OCO4)c(-c3ccccn3)[nH]2)cc1", "target": "Epidermal growth factor receptor (EGFR, Homo sapiens, UniProt P00533)", "assay": "binding", "Kd": "> 10 µM"}
{"SMILES": "CCCN1CCN(c2ccc(-c3cncc(Cl)c3N3CCC4(CCNC4=O)CC3)cc2)CC1", "target": "Protein kinase C delta type (PRKCD, Homo sapiens, UniProt Q05655)", "assay": "cell-free assay", "conditions": "lysate", "Kd": "3.47 µM"}
{"SMILES": "CC(=O)N[C@H]1[C@H](O[C@H]2[C@H](O)[C@@H](NC(C)=O)C(O)O[C@@H]2CO)O[C@H](CO)[C@@H](O[C@@H]2O[C@H](CO)[C@@H](O)[C@H](O)[C@H]2NC(C)=O)[C@@H]1O (some centres unmarked)", "target": "Chitotriosidase-1 (Homo sapiens, UniProt Q13231)", "assay": "binding", "Kd": "3100 µM"}
{"SMILES": "COCCOCCc1c(C)c2cc(OC)c(O)c(C=O)c2oc1=O", "target": "Serine/threonine-protein kinase/endoribonuclease IRE1 (Mus musculus, UniProt Q9EQY0, N772Y)", "assay": "binding", "Kd": "0.84 µM"}
{"SMILES": "CC(=O)N[C@H]1[C@H](O[C@H]2[C@H](O)[C@@H](NC(C)=O)C(O)O[C@@H]2CO)O[C@H](CO)[C@@H](O[C@@H]2O[C@H](CO)[C@@H](O)[C@H](O)[C@H]2NC(C)=O)[C@@H]1O (some centres unmarked)", "target": "LYZ", "assay": "binding", "conditions": "pH 7.4", "Kd": "6.2 µM"}
{"SMILES": "COC(=O)c1c(O)cc(O)c(Cl)c1CCC(=O)Nc1ccccc1", "target": "HSP90B1", "assay": "ligand displacement, FP", "Kd": "20.5 µM"}
{"SMILES": "C=CC(=O)N1CCC(C(=O)N(C)CC(=O)N2CCN(c3nc(-c4cnc(N)nc4C(F)F)nc(N4CCOCC4)n3)CC2)CC1", "target": "MTOR", "assay": "binding, competition with immobilised ligand", "Kd": "0.026 µM"}
{"SMILES": "Cc1cc2nc3c(=O)[nH]c(=O)nc-3n(C[C@H](O)[C@H](O)[C@H](O)COP(=O)(O)OP(=O)(O)OC[C@H]3O[C@@H](n4cnc5c(N)ncnc54)[C@H](O)[C@@H]3O)c2cc1C", "target": "DAZ-associated protein 1 (Homo sapiens, UniProt Q96EP5)", "assay": "binding", "conditions": "lysate", "Kd": "0.007 µM"}
{"SMILES": "COC(=O)c1c(O)cc(O)c(Cl)c1CCC(=O)Nc1ccccn1", "target": "HSP90B1", "assay": "ligand displacement, FP", "Kd": "0.82 µM"}
{"SMILES": "O=C1OC2(c3ccc(O)cc3Oc3cc(O)ccc32)c2ccccc21", "target": "LYZ", "assay": "binding, fluorescence", "Kd": "3.8 µM"}
{"SMILES": "CC1(C)[C@@H]2CC[C@@]1(C)C(=O)C2", "target": "Camphor 5-monooxygenase (camC, Pseudomonas putida, UniProt P00183)", "assay": "binding, ITC", "Kd": "1.2 µM"}
{"SMILES": "Cc1ncsc1-c1ccc(CNC(=O)[C@@H]2C[C@H](O)CN2C(=O)[C@@H](NC(=O)C2(F)CC2)C(C)(C)C)c(OCCc2ccc(CN3CCN(c4cc(-c5ccccc5O)nnc4N)CC3)cc2)c1", "target": "SMARCA2 bromodomain", "assay": "binding, SPR", "Kd": "1.2 µM"}
{"SMILES": "COC(=O)c1c(O)cc(O)c(Cl)c1CCC(=O)Nc1ccc(Br)cc1", "target": "HSP90B1", "assay": "ligand displacement, FP", "Kd": "1.5 µM"}
{"SMILES": "CCC(=O)N1CCC(C(=O)N(C)CC(=O)N2CCN(c3nc(-c4cnc(N)nc4C(F)F)nc(N4CCOCC4)n3)CC2)CC1", "target": "MTOR", "assay": "binding, competition with immobilised ligand", "Kd": "0.054 µM"}
